Laboratory results: ChEMBL document CHEMBL4689842, “EUbOPEN Chemogenomics Library wave 1” (2021)
“And” between values parts separate entries of the source, which are not always exact repeats. Identical values can stand only once.

Test system: U2OS
Assay: Multiplex assay against U2OS
Assay type: toxicity, cell-based
Conditions: human
Outline: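 Live cells carried four stains from seeding: Hoechst33342, BioTracker Green Microtubule Cytoskeleton Dye, MitoTracker Red and Annexin V Alexa Fluor 680. They were imaged on a CQ1 microscope at 37°C and 5% CO2 after compound addition. Using CellPathfinder machine-learning gating, cells were split into Hoechst high-intensity objects or normal cells, normal cells into healthy, pyknosed or fragmented nuclei, and pyknosed cells into mitotic or apoptotic; tubulin, mitochondrial-mass and membrane-permeability phenotypes are per cents of healthy-nucleus cells.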

[1] = 12 h, 1 µM, compound concentration 1 uM, replicate 1
[2] = 12 h, 1 µM, compound concentration 1 uM, replicate 2
[3] = 24 h, 1 µM, compound concentration 1 uM, replicate 1
[4] = 24 h, 1 µM, compound concentration 1 uM, replicate 2
[5] = 12 h, 10 µM, compound concentration 10 uM, replicate 1
[6] = 12 h, 10 µM, compound concentration 10 uM, replicate 2
[7] = 24 h, 10 µM, compound concentration 10 uM, replicate 1
[8] = 24 h, 10 µM, compound concentration 10 uM, replicate 2
[9] = 48 h, 1 µM, compound concentration 1 uM, replicate 1
[10] = 48 h, 1 µM, compound concentration 1 uM, replicate 2
[11] = 48 h, 10 µM, compound concentration 10 uM, replicate 1
[12] = 48 h, 10 µM, compound concentration 10 uM, replicate 2

In the case of Cn1cc(C2=C(c3cn(C4CCN(Cc5ccccn5)CC4)c4ccccc34)C(=O)NC2=O)c2ccccc21 [ENZASTAURIN], the “Population Apoptotic (%)” value [1] was 65% and 50%, the “Population Fragmented Nuclei (%)” value [1] was 20% and 9% and the “Population Healthy Nuclei (%)” value [1] was 30% and 78%. For the same compound, the “Population Hoechst High Intensity Objects (%)” value [1] was 4% and 5%, the “Population Membrane Permeable-Phenotype (%)” value [1] was 58% and the “Population Mitotic Cells (%)” value [1] was 34% and 50%. The “Population Normal (%)” value [1] was 95% and 94%, the “Population Tubulin-Different-Phenotype (%)” value [1] was 48% and the “Total Cell Count” value [1] was 159 and 95. For the same compound, the “Population Apoptotic (%)” value [2] was 76% and 37%, the “Population Fragmented Nuclei (%)” value [2] was 18% and 16% and the “Population Healthy Nuclei (%)” value [2] was 45% and 70%. For the same compound, the “Population Hoechst High Intensity Objects (%)” value [2] was 11% and 17%, the “Population Membrane Permeable-Phenotype (%)” value [2] was 63% and 33% and the “Population Mitotic Cells (%)” value [2] was 23% and 62%. The “Population Normal (%)” value [2] was 88% and 82%, the “Population Pyknosed Nuclei (%)” value [2] was 35% and 13% and the “Population Tubulin-Different-Phenotype (%)” value [2] was 100% and 34%. The “Total Cell Count” value [2] was 147 and 102, the “Population Apoptotic (%)” value [3] was 89% and 53% and the “Population Fragmented Nuclei (%)” value [3] was 15% and 5%. For the same compound, the “Population Normal (%)” value [3] was 83% and 96%, the “Total Cell Count” value [3] was 194 and 119 and the “Population Apoptotic (%)” value [4] was 62%. The “Population Fragmented Nuclei (%)” value [4] was 14% and 8%, the “Population Hoechst High Intensity Objects (%)” value [4] was 14% and 10% and the “Population Membrane Permeable-Phenotype (%)” value [4] was 19%. For the same compound, the “Population Mitotic Cells (%)” value [4] was 37%, the “Population Normal (%)” value [4] was 85% and 89% and the “Population Tubulin-Different-Phenotype (%)” value [4] was 17%. The “Total Cell Count” value [4] was 149 and 124.

With O=C(NCCCC1CCCCC1)c1ccc(CNC(=O)c2cnn(-c3ccccc3)c2C(F)(F)F)cc1 [SR-321] the “Population Apoptotic (%)” value [1] was 37% [middle of 4 runs], the “Population Healthy Nuclei (%)” value [1] was 74% and 91% and the “Population Hoechst High Intensity Objects (%)” value [1] was 6% and 9% and 5%. The “Population Membrane Permeable-Phenotype (%)” value [1] was 9% and 7%, the “Population Mitotic Cells (%)” value [1] was 66% [middle of 4 runs] and the “Population Normal (%)” value [1] was 93% and 90% and 94%. The “Population Pyknosed Nuclei (%)” value [1] was 14% and 13% and 7%, the “Population Tubulin-Different-Phenotype (%)” value [1] was 15% and 16% and 35% and the “Total Cell Count” value [1] was 181 [middle of 4 runs]. The “Population Healthy Nuclei (%)” value [2] was 89% and 53% and 83% and 88%, the “Population Hoechst High Intensity Objects (%)” value [2] was 8% and 21% and 7% and the “Population Membrane Permeable-Phenotype (%)” value [2] was 14% and 0% and 12%. For the same compound, the “Population Normal (%)” value [2] was 91% and 78% and 92%, the “Population Pyknosed Nuclei (%)” value [2] was 5% and 6% and the “Population Tubulin-Different-Phenotype (%)” value [2] was 20% and 26%. For the same compound, the “Total Cell Count” value [2] was 89 [middle of 4 runs], the “Population Apoptotic (%)” value [5] was 40% and 31% and 41% and the “Population Fragmented Nuclei (%)” value [5] was 9% [middle of 4 runs]. For the same compound, the “Population Healthy Nuclei (%)” value [5] was 71% and 80% and 75% and 86%, the “Population Hoechst High Intensity Objects (%)” value [5] was 2% and 4% and 6% and the “Population Mitochondria Different-Phenotype (%)” value [5] was 24% and 25% and 20%. The “Population Mitotic Cells (%)” value [5] was 60% and 68% and 58%, the “Population Normal (%)” value [5] was 97% and 95% and 93% and the “Population Pyknosed Nuclei (%)” value [5] was 14% [middle of 4 runs]. For the same compound, the “Population Tubulin-Different-Phenotype (%)” value [5] was 15% [middle of 4 runs], the “Total Cell Count” value [5] was 197 [middle of 4 runs] and the “Population Healthy Nuclei (%)” value [6] was 66% and 69%. The “Population Membrane Permeable-Phenotype (%)” value [6] was 5% and 0% and 11%, the “Population Mitotic Cells (%)” value [6] was 80% and 50% and 81% and 88% and the “Population Normal (%)” value [6] was 73% and 94% and 91% and 92%. For the same compound, the “Total Cell Count” value [6] was 117 [middle of 4 runs], the “Population Apoptotic (%)” value [3] was 40% and 45% and 15% and the “Population Fragmented Nuclei (%)” value [3] was 8% [middle of 4 runs]. For the same compound, the “Population Healthy Nuclei (%)” value [3] was 85% and 81% and 79% and 91%, the “Population Membrane Permeable-Phenotype (%)” value [3] was 8% and 5% and 10% and the “Population Mitotic Cells (%)” value [3] was 60% and 54% and 84%. The “Population Normal (%)” value [3] was 94% and 96% and 98%, the “Population Pyknosed Nuclei (%)” value [3] was 7% and 9% and 8% and the “Population Tubulin-Different-Phenotype (%)” value [3] was 19% [middle of 4 runs]. The “Total Cell Count” value [3] was 233 [middle of 4 runs], the “Population Healthy Nuclei (%)” value [4] was 66% and 82% and 74% and 94% and the “Population Membrane Permeable-Phenotype (%)” value [4] was 4% and 3% and 0% and 7%. The “Population Mitochondria Different-Phenotype (%)” value [4] was 19% [middle of 4 runs], the “Population Mitotic Cells (%)” value [4] was 100% and 40% and the “Population Normal (%)” value [4] was 85% and 95% and 89% and 97%. The “Population Tubulin-Different-Phenotype (%)” value [4] was 30% and 22%, the “Total Cell Count” value [4] was 88 [middle of 4 runs] and the “Population Apoptotic (%)” value [7] was 44% and 36% and 21%. The “Population Healthy Nuclei (%)” value [7] was 71% and 75% and 74% and 89%, the “Population Hoechst High Intensity Objects (%)” value [7] was 2% and 4% and the “Population Membrane Permeable-Phenotype (%)” value [7] was 5% [middle of 4 runs]. The “Population Mitochondria Different-Phenotype (%)” value [7] was 19% and 17%, the “Population Mitotic Cells (%)” value [7] was 55% and 63% and 78% and the “Population Normal (%)” value [7] was 97% and 95%. The “Population Pyknosed Nuclei (%)” value [7] was 15% and 16% and 6%, the “Population Tubulin-Different-Phenotype (%)” value [7] was 12% [middle of 4 runs] and the “Total Cell Count” value [7] was 232 [middle of 4 runs]. The “Population Healthy Nuclei (%)” value [8] was 67% and 65% and 86%, the “Population Mitotic Cells (%)” value [8] was 50% and 66% and 88% and the “Population Normal (%)” value [8] was 93% and 81% and 92% and 96%. The “Population Pyknosed Nuclei (%)” value [8] was 11% and 14%, the “Total Cell Count” value [8] was 124 [middle of 4 runs] and the “Population Apoptotic (%)” value [9] was 33% and 45% and 47%. The “Population Fragmented Nuclei (%)” value [9] was 5% and 9%, the “Population Healthy Nuclei (%)” value [9] was 88% and 86% and the “Population Hoechst High Intensity Objects (%)” value [9] was 1%. For the same compound, the “Population Membrane Permeable-Phenotype (%)” value [9] was 2%, the “Population Mitochondria Different-Phenotype (%)” value [9] was 11% and 8% and the “Population Mitotic Cells (%)” value [9] was 66% and 54% and 52%. The “Population Normal (%)” value [9] was 98%, the “Population Pyknosed Nuclei (%)” value [9] was 7% and the “Population Tubulin-Different-Phenotype (%)” value [9] was 23% and 19%. For the same compound, the “Total Cell Count” value [9] was 217 and 382 and 367, the “Population Fragmented Nuclei (%)” value [10] was 4% and 7% and 6% and the “Population Healthy Nuclei (%)” value [10] was 85% and 87%. The “Population Hoechst High Intensity Objects (%)” value [10] was 6% and 3% and 8%, the “Population Membrane Permeable-Phenotype (%)” value [10] was 6% and 5% and 4% and the “Population Mitochondria Different-Phenotype (%)” value [10] was 18% and 10% and 15%. For the same compound, the “Population Normal (%)” value [10] was 93% and 96% and 92%, the “Population Pyknosed Nuclei (%)” value [10] was 10% and 4% and 6% and the “Population Tubulin-Different-Phenotype (%)” value [10] was 42% and 18% and 27%. For the same compound, the “Total Cell Count” value [10] was 118 and 104 and 109, the “Population Apoptotic (%)” value [11] was 50% and 43% and 45% and the “Population Fragmented Nuclei (%)” value [11] was 9% and 10% and 8%. The “Population Healthy Nuclei (%)” value [11] was 72% and 74% and 78%, the “Population Hoechst High Intensity Objects (%)” value [11] was 3% and 2% and the “Population Membrane Permeable-Phenotype (%)” value [11] was 3% and 2%. For the same compound, the “Population Mitochondria Different-Phenotype (%)” value [11] was 16% and 11% and 7%, the “Population Mitotic Cells (%)” value [11] was 49% and 56% and 54% and the “Population Normal (%)” value [11] was 96% and 97%. For the same compound, the “Population Pyknosed Nuclei (%)” value [11] was 18% and 14% and 13%, the “Population Tubulin-Different-Phenotype (%)” value [11] was 10% and 4% and 12% and the “Total Cell Count” value [11] was 425 and 284 and 300. For the same compound, the “Population Apoptotic (%)” value [12] was 61% and 60% and 57%, the “Population Fragmented Nuclei (%)” value [12] was 18% and 16% and 20% and the “Population Healthy Nuclei (%)” value [12] was 61% and 77% and 62%. The “Population Membrane Permeable-Phenotype (%)” value [12] was 12% and 6% and 5%, the “Population Mitochondria Different-Phenotype (%)” value [12] was 24% and 22% and 17% and the “Population Mitotic Cells (%)” value [12] was 38% and 40% and 42%. For the same compound, the “Population Normal (%)” value [12] was 82% and 94% and 91%, the “Population Tubulin-Different-Phenotype (%)” value [12] was 16% and 15% and 17% and the “Total Cell Count” value [12] was 125 and 91 and 127.
